Data published in ChEMBL document CHEMBL1141363, “Synthesis and evaluation of novel heterocyclic MMP inhibitors” (Bioorg Med Chem Lett, 2007).

Columns and labels:
[1] = biological target: 72 kDa type IV collagenase (Homo sapiens, UniProt P08253); experiment: Inhibition of MMP2
Procedure, shortened: (§1)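 Catalytic domains used at final levels of 85 nM (MMP-1), 24 nM (MMP-2), 18 nM (MMP-9) and 84 nM (MMP-12). Each enzyme was premixed with compound (serial 1:2 dilutions, 150 to 1.2) for 30 min at 37 °C. Substrate was added in 50 mM Hepes with 5 mM CaCl2 and 0.05% w/w Brij-35, pH 7.5, then incubated 30 min. Fluorescence read at ex 328/em 393 nm over 45 min, every 50 s.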

[2] = biological target: Matrix metalloproteinase-9 (Homo sapiens, UniProt P14780); experiment: Inhibition of MMP9; procedure, shortened: as §1
Interstitial collagenase = biological target: T1, Interstitial collagenase (Homo sapiens, UniProt P03956); experiment: Inhibition of MMP1; procedure, shortened: as §1
T1 sequence (P03956 whole entry): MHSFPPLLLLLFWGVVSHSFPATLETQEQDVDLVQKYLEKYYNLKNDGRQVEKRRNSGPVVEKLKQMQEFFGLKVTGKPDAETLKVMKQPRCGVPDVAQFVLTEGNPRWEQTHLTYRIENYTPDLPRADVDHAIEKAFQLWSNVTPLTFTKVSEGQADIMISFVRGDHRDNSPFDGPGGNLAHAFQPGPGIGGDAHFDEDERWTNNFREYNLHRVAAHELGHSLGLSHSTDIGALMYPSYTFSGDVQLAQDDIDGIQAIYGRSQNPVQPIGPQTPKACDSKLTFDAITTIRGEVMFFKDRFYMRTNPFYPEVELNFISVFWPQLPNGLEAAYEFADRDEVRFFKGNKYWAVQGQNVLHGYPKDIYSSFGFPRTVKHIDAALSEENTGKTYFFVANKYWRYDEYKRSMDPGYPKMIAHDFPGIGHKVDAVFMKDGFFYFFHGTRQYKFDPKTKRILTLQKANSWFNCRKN

[3] = biological target: Macrophage metalloelastase (Homo sapiens, UniProt P39900); experiment: Inhibition of MMP12; procedure, shortened: as §1
Sequence of Macrophage metalloelastase (P39900 whole entry): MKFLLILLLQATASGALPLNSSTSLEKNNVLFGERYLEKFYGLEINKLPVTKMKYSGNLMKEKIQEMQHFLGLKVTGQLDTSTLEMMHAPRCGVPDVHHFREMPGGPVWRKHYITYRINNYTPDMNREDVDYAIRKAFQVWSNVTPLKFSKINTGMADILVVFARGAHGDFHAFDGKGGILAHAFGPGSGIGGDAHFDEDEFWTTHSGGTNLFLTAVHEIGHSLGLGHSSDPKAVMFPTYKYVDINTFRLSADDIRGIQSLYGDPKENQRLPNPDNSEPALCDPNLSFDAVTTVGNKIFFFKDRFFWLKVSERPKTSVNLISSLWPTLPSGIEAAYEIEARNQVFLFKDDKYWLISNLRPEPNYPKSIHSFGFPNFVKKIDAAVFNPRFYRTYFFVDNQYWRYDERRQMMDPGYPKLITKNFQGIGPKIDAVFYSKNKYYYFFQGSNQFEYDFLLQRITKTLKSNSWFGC

Sequence of 72 kDa type IV collagenase (P08253 whole entry, the tested form may be a part): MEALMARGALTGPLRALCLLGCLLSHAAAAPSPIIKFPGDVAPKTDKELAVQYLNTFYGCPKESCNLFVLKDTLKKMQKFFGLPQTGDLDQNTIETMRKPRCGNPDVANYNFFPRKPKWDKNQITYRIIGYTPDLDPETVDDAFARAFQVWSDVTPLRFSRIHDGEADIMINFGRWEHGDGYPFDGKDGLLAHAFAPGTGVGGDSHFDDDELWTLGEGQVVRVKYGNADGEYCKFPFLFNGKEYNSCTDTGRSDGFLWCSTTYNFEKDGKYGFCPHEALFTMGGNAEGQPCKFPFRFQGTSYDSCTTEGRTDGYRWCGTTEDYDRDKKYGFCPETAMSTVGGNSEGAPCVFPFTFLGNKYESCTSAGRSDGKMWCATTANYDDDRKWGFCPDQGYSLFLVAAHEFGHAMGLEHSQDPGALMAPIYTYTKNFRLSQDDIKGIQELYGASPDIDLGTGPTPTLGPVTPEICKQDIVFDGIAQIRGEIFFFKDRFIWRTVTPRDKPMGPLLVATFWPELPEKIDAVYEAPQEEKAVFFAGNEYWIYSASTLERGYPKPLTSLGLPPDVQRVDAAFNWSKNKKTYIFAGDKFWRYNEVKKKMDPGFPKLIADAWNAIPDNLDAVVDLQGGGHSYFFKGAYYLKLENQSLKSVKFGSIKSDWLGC
Sequence of Matrix metalloproteinase-9 (P14780 whole entry): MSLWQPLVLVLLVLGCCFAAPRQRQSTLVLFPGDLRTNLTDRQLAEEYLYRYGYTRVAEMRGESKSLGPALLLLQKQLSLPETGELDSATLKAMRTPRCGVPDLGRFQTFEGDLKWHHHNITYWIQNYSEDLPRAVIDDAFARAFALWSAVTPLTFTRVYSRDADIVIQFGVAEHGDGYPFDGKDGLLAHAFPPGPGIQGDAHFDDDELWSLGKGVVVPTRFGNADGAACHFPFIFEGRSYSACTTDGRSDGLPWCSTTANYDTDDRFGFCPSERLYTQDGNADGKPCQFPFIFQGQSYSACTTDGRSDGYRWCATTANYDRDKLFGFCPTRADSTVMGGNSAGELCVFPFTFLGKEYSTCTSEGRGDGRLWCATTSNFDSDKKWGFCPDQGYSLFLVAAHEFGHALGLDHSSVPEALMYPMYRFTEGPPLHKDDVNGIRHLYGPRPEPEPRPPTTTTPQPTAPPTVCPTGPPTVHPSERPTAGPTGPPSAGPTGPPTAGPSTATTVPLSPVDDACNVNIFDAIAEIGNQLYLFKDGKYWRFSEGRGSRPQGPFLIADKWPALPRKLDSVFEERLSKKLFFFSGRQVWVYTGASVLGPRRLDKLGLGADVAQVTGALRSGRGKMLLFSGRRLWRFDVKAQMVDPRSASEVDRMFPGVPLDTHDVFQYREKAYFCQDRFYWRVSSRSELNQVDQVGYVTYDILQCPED

| Structure (SMILES) | IC50 [1] [µM] | IC50 [2] [µM] | IC50 (Interstitial collagenase) [µM] | IC50 [3] [µM] |
| --- | --- | --- | --- | --- |
| C(=C\c1ccccc1)/Cn1cc(C2=NCCO2)nn1 | 149 | > 150 | > 150 | 61 |
| CCCCCCn1cc(C2=NCCO2)nn1 | > 150 | > 150 | > 150 | > 150 |
| c1ccc(Cn2cc(C3=NCCO3)nn2)cc1 | > 150 | > 150 | > 150 | > 150 |
| c1ccc(CCCn2cc(C3=NCCO3)nn2)cc1 | > 150 | > 150 | > 150 | > 150 |
| O=C(OCc1ccc(F)cc1)c1cccc(S)n1 | 108 | 120 | 120 | 112 |
| O=C(OCc1cccc(Oc2ccccc2)c1)c1cccc(S)n1 | 46 | 75 | 78 | 71 |
| O=C(OCc1ccc(Oc2ccccc2)cc1)c1cccc(S)n1 | 93 | 110 | 114 | 109 |
| O=C(OCc1ccc(Cl)cc1)c1cccc(S)n1 | 96 | 112 | 126 | 115 |
| O=C(Oc1cccc2ccccc12)c1cccc(=S)[nH]1 | 98 | > 150 | > 150 | > 150 |
| O=C(Oc1ccc2ccccc2c1)c1cccc(S)n1 | 100 | 119 | 99 | 101 |
| c1ccc(CCn2nnc(Cc3cccnc3)n2)cc1 | > 150 | > 150 | > 150 | > 150 |
| O=C(OC1CCC1)c1cccc(S)n1 | > 150 | 137 | 135 | > 150 |
| Cc1cccc(COC(=O)c2cccc(S)n2)c1 | 7 | 7 | > 150 | 70 |
| COc1cccc(COC(=O)c2cccc(S)n2)c1 | 90 | 93 | 86 | 78 |
| O=C(OCc1cccc(F)c1)c1cccc(S)n1 | 124 | 107 | 119 | 151 |
| COc1ccc(COC(=O)c2cccc(S)n2)cc1 | 91 | 95 | 108 | 96 |
| O=C(OCc1ccccc1Br)c1cccc(S)n1 | 108 | > 150 | > 150 | > 150 |
| c1cncc(Cc2nnn[nH]2)c1 | 48 | > 150 | > 150 | > 150 |
| O=C(Oc1ccsc1)c1cccc(S)n1 | 77 | 90 | 108 | 93 |
| c1ccc(Cn2nnc(Cc3cccnc3)n2)cc1 | > 150 | > 150 | > 150 | > 150 |
| c1ccc(CCCn2nnc(Cc3cccnc3)n2)cc1 | > 150 | > 150 | > 150 | > 150 |
| O=C(OCc1cc(F)ccc1F)c1cccc(S)n1 | 79 | 140 | 114 | 17 |
| CCCCCCCn1cc(C2=NCCO2)nn1 | > 150 | > 150 | > 150 | > 150 |
| c1ccc(CCn2cc(C3=NCCO3)nn2)cc1 | > 150 | > 150 | > 150 | > 150 |
| O=C(OCc1ccccc1)c1cccc(S)n1 | 85 | 88 | 101 | 82 |
| CC(C)OC(=O)c1cccc(S)n1 | > 150 | 132 | 121 | 146 |
| C(=C\c1ccccc1)/Cn1nnc(Cc2cccnc2)n1 | > 150 | > 150 | > 150 | > 150 |
| O=C(OC1CCCCC1)c1cccc(S)n1 | 73 | 91 | 102 | 87 |

Now from value to molecule:

| IC50 [1] [µM] | IC50 [2] [µM] | IC50 (Interstitial collagenase) [µM] | IC50 [3] [µM] | Structure (SMILES) |
| --- | --- | --- | --- | --- |
| 85 | 109 | 115 | 105 | CCCCCCOC(=O)c1cccc(S)n1 |
| 66 | 101 | 92 | 127 | O=C(OCc1c(F)cccc1F)c1cccc(=S)[nH]1 |
| 90 | 105 | 124 | 106 | O=C(OCc1cc(F)c(F)cc1F)c1cccc(=S)[nH]1 |
| 110 | 150 | 119 | 135 | O=C(OCc1ccc(-c2ccccc2)cc1)c1cccc(=S)[nH]1 |
| 42 | 50 | 75 | 52 | O=C(OCc1cccc(-c2ccccc2)c1)c1cccc(=S)[nH]1 |
| 103 | 66 | 50 | 68 | CCCCCOC(=O)c1cccc(=O)[nH]1 |
| 119 | 107 | 120 | 117 | O=C(OCCc1ccccc1)c1cccc(=S)[nH]1 |
| 100 | 112 | 95 | 85 | O=C(OCCCc1ccccc1)c1cccc(=S)[nH]1 |
| 125 | 103 | 75 | 97 | O=C(Oc1ccc2ccccc2c1)c1cccc(=O)[nH]1 |
| 107 | 114 | 128 | 105 | O=C(OCc1ccc2c(c1)OCO2)c1cccc(=O)[nH]1 |
| 33 | > 150 | 42 | 99 | O=C(OCc1cccc(-c2ccccc2)c1)c1cccc(=O)[nH]1 |
| > 150 | > 150 | 68 | 118 | O=C(OCc1cccc(Oc2ccccc2)c1)c1cccc(=O)[nH]1 |
| 73 | 70 | 56 | 65 | O=C(Oc1cccs1)c1cccc(=O)[nH]1 |
| 98 | 119 | > 150 | 81 | Cc1ccc(COC(=O)c2cccc(=S)[nH]2)cc1 |
| 110 | 126 | 134 | 134 | O=C(OCc1cccc(C(F)(F)F)c1)c1cccc(=S)[nH]1 |
| 107 | 114 | 81 | 105 | O=C(OCc1ccc(Br)cc1)c1cccc(=O)[nH]1 |
| 63 | 83 | 138 | 78 | O=C(OCCCCOc1ccccc1)c1cccc(S)n1 |
| 90 | 73 | 86 | 70 | O=C(OC/C=C/c1ccccc1)c1cccc(=O)[nH]1 |
| 111 | 90 | 46 | 76 | O=C(Oc1ccco1)c1cccc(=O)[nH]1 |
| 125 | 141 | > 150 | 94 | O=C(OCc1ccc(C(F)(F)F)cc1)c1cccc(=S)[nH]1 |
| 65 | 67 | 39 | 62 | O=C(Oc1ccsc1)c1cccc(=O)[nH]1 |
| 109 | 109 | 115 | 111 | O=C(Oc1cccc2ccccc12)c1cccc(=O)[nH]1 |
| 67 | 67 | 31 | 67 | CC(C)OC(=O)c1cccc(=O)[nH]1 |
